Laboratory results published in ChEMBL document CHEMBL3627660, “Tetrafluorophenoxymethyl ketone cruzain inhibitors with improved pharmacokinetic properties as therapeutic leads for Chagas' disease” (Bioorg Med Chem Lett, 2015).

What was measured:
[1] = test system: Trypanosoma cruzi; assay: Antitrypanosomal activity against Trypanosoma cruzi infected in C2C12 cells after 72 hrs by DAPI staining; type: functional, organism-based; details: C2C12, 72 h
[2] = molecular target: Cruzipain (Trypanosoma cruzi, UniProt P25779); assay: Inhibition of Trypanosoma cruzi recombinant cruzain using Z-FR-AMC as substrate after 5 mins by fluorescence assay
Chain of Cruzipain (P25779 whole entry): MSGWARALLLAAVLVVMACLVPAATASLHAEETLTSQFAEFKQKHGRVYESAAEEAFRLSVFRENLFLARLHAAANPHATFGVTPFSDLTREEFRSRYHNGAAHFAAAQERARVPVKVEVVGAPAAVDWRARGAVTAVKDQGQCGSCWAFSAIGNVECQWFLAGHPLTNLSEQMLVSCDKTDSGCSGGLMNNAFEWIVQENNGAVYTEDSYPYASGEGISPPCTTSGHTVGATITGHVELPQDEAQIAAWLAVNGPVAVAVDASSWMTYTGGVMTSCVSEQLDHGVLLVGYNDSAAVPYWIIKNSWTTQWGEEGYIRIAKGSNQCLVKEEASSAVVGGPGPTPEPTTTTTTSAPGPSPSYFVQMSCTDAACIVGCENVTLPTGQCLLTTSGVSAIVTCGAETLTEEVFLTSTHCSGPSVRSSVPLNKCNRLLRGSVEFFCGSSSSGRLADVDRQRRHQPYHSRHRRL

[3] = molecular target: Cytochrome P450 3A4 (Homo sapiens, UniProt P08684); assay: Inhibition of CYP3A4 (unknown origin); type: ADME
Chain of Cytochrome P450 3A4 (P08684 whole entry): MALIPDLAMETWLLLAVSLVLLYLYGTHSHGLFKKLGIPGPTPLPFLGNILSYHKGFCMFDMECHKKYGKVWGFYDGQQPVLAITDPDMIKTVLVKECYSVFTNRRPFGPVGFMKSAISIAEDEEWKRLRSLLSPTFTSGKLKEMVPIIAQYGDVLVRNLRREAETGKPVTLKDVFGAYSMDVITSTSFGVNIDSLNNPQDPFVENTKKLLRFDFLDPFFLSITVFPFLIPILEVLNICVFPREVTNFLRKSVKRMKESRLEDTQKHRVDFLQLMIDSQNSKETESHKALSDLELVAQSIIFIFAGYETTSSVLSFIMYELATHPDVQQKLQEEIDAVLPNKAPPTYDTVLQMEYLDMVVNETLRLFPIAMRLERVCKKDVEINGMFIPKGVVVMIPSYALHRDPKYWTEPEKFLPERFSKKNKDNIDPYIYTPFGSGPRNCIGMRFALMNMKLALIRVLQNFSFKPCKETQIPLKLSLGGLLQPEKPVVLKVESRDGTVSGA

[4] = test system: MDCK; assay: Apparent permeability from apical to basolateral side in MDCK cells assessed as per 10^-6 cells; type: ADME, cell-based, Canis lupus familiaris; details: dog
[5] = AUC in mouse at 10 mg/kg, iv; type: ADME, organism-based; details: in vivo
[6] = Half life in mouse at 10 mg/kg, iv; type: ADME, organism-based; details: in vivo
Outline: (§1)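 Mouse PK study with two dosing arms: 40 mg/kg orally and 10 mg/kg intravenously. The parameters derived were AUC, T1/2, CL, Vss and F%.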

[7] = Half life in mouse at 40 mg/kg, po; type: ADME, organism-based; details: in vivo; outline: as §1
[8] = Clearance in mouse at 10 mg/kg, iv; type: ADME, organism-based; details: in vivo; outline: as §1
[9] = Cmax in mouse at 40 mg/kg, po; type: ADME, organism-based; parameters: dose 40 mg/kg, route oral; details: in vivo
Outline: (§2)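 In vivo mouse pharmacokinetic study with two arms, intravenous at 10 mg/kg and oral at 40 mg/kg. Exposure parameters derived were AUC, T1/2, CL, Vss and oral bioavailability (F%).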

[10] = Volume of distribution at steady state in mouse at 10 mg/kg, iv; type: ADME, organism-based; details: in vivo, read-out: Vdss; outline: as §1
[11] = test system: Mus musculus; assay: Oral bioavailability in mouse at 40 mg/kg; type: ADME, organism-based; details: in vivo; outline: as §1
[12] = AUC in mouse at 40 mg/kg, po; type: ADME, organism-based; details: in vivo
[13] = Half life in mice after oral dosing; details: in vivo
[14] = Cmax in mouse at 10 mg/kg, iv; type: ADME, organism-based; parameters: dose 10 mg/kg, route intravenous; details: in vivo; outline: as §2

| Structure (SMILES) | IC50 [1] | IC50 [2] | IC50 [3] | Papp [4] | other results |
| --- | --- | --- | --- | --- | --- |
| C[C@@](NCc1ccc2occc2c1)(c1cn(C(CCS(C)(=O)=O)C(=O)COc2c(F)c(F)cc(F)c2F)nn1)C1CCCC1 (some centres undefined) | 5 nM | 790 nM | – | – | – |
| CCCCC(C(=O)COc1c(F)c(F)cc(F)c1F)n1cc([C@@](C)(NC(=O)c2ccc3ncccc3c2)C(C)C)nn1 (some centres undefined) | 700 nM | 1350 nM | – | – | – |
| CC(C)[C@](C)(NCc1ccc2ncccc2c1)c1cn(C(CCS(C)(=O)=O)C(=O)COc2c(F)c(F)cc(F)c2F)nn1 (some centres undefined) | 380 nM | 560 nM | 1200 nM | 3.49 ×10⁻⁶ cm/s | – |
| COCCC(C(=O)COc1c(F)c(F)cc(F)c1F)n1cc([C@@](C)(NCc2ccc3ncccc3c2)C(C)C)nn1 (some centres undefined) | 2 nM | 340 nM | – | – | – |
| CCCCC(C(=O)COc1c(F)c(F)cc(F)c1F)n1cc([C@@](C)(NCc2ccncc2)C(C)C)nn1 (some centres undefined) | 143 nM | 1100 nM | – | – | – |
| CCCCC(C(=O)COc1c(F)c(F)cc(F)c1F)n1cc([C@@](C)(NC(=O)c2ccncc2)C(C)C)nn1 (some centres undefined) | 1600 nM | 23000 nM | – | – | – |
| CCCCC(C(=O)COc1c(F)c(F)cc(F)c1F)n1cc([C@@](C)(NCc2ccc3ncsc3c2)C(C)C)nn1 (some centres undefined) | 2 nM | 37 nM | 300 nM | 2.26 ×10⁻⁶ cm/s | AUC [5]: 9610 ng·h/mL; half-life [6]: 5.67 h; half-life [7]: 3.41 h; clearance [8]: 16.6 mL/min/kg; Cmax [9]: 1230 ng/mL; Vd [10]: 6.5 L/kg; F [11]: 19.1%; AUC [12]: 6570 ng·h/mL |
| CCCCC(C(=O)COc1c(F)c(F)cc(F)c1F)n1cc([C@@](C)(NC(=O)c2ccc3ncsc3c2)C(C)C)nn1 (some centres undefined) | 650 nM | 3590 nM | – | – | – |
| CC(C)[C@](C)(NCc1ccc2ncsc2c1)c1cn(C(CCS(C)(=O)=O)C(=O)COc2c(F)c(F)cc(F)c2F)nn1 (some centres undefined) | 12 nM | 125 nM | – | – | – |
| COCCC(C(=O)COc1c(F)c(F)cc(F)c1F)n1cc([C@@](C)(NCc2ccc3ncsc3c2)C(C)C)nn1 (some centres undefined) | 44 nM | 63 nM | – | – | – |
| CCCCC(C(=O)COc1c(F)c(F)cc(F)c1F)n1cc([C@@](C)(NCc2ccc3ncsc3c2)C2CCCC2)nn1 (some centres undefined) | 3 nM | 5 nM | – | – | – |
| C[C@@](NCc1ccc2ncsc2c1)(c1cn(C(CCS(C)(=O)=O)C(=O)COc2c(F)c(F)cc(F)c2F)nn1)C1CCCC1 (some centres undefined) | 10 nM | 25 nM | 200 nM | 6.8 ×10⁻⁶ cm/s | – |
| COCCC(C(=O)COc1c(F)c(F)cc(F)c1F)n1cc([C@@](C)(NCc2ccc3ncsc3c2)C2CCCC2)nn1 (some centres undefined) | 7 nM | 124 nM | – | – | – |
| CC(C)[C@](C)(NCc1ccc2occc2c1)c1cn(C(CCS(C)(=O)=O)C(=O)COc2c(F)c(F)cc(F)c2F)nn1 (some centres undefined) | 3 nM | 880 nM | – | – | – |
| CCCCC(C(=O)COc1c(F)c(F)cc(F)c1F)n1cc([C@@](C)(NCc2ccn3nccc3n2)C(C)C)nn1 (some centres undefined) | 8 nM | 75 nM | 314 nM | 15.1 ×10⁻⁶ cm/s | – |
| CCCCC(C(=O)COc1c(F)c(F)cc(F)c1F)n1cc([C@@](C)(NCc2ccn3nccc3n2)C2CCCC2)nn1 (some centres undefined) | – | 3 nM | 263 nM | 2.9 ×10⁻⁶ cm/s | AUC [5]: 5370 ng·h/mL; half-life [6]: 3.04 h; half-life [7]: 2.32 h; clearance [8]: 30.7 mL/min/kg; Vd [10]: 4.19 L/kg; F [11]: 37%; AUC [12]: 8110 ng·h/mL |
| CC(C)[C@](C)(NCc1ccn2nccc2n1)c1cn(C(CCS(C)(=O)=O)C(=O)COc2c(F)c(F)cc(F)c2F)nn1 (some centres undefined) | 2340 nM | 467 nM | – | – | – |
| COCCC(C(=O)COc1c(F)c(F)cc(F)c1F)n1cc([C@@](C)(NCc2ccn3nccc3n2)C2CCCC2)nn1 (some centres undefined) | 20 nM | 2820 nM | – | – | – |
| CCCCC(C(=O)COc1c(F)c(F)cc(F)c1F)n1cc([C@@](C)(NCc2ccc3ncccc3c2)C2CCCC2)nn1 (some centres undefined) | 15 nM | 27 nM | 260 nM | 0.48 ×10⁻⁶ cm/s | AUC [5]: 8710 ng·h/mL; half-life [6]: 4.2 h; half-life [7]: 3 h; clearance [8]: 19 mL/min/kg; Vd [10]: 5.4 L/kg; F [11]: 23%; AUC [12]: 8100 ng·h/mL |
| CCCCC(C(=O)COc1c(F)c(F)cc(F)c1F)n1cc([C@@](C)(NCc2ccc3ncccc3c2)C(C)C)nn1 (some centres undefined) | 22 nM | – | 3800 nM | 3.02 ×10⁻⁶ cm/s | half-life [13]: 3.3 h; Cmax [14]: 4130 ng/mL; AUC [5]: 4670 ng·h/mL; half-life [6]: 2.95 h; half-life [7]: 3.34 h; clearance [8]: 36.2 mL/min/kg; Cmax [9]: 833 ng/mL; Vd [10]: 4.2 L/kg; F [11]: 21%; AUC [12]: 3860 ng·h/mL |
